This is a sample that favours compounds with a hit; in the whole collection about 2.6% have one here.
Exocytosis inh: blocks lytic granule exocytosis | TALL-104 LAMP-1 surface exposure, flow cytometry; cells stimulated with thapsigargin and PMA | inhibition, % at 10 µM | AID 651702 | 360,000 tested, 0.66% active;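 active = inhibition above about 55%, limit read from the data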
ABCB6 inh 2: human ABCB6 transporter inhibition | Q9NP58 | fluorescence ratio to DMSO, % at 10 µM | 360,000 tested, 0.19% active | K562-ABCB6 porphyrin accumulation, flow cytometry, 1 h; stronger effect = lower value | AID 602162;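 active = fluorescence ratio to DMSO below 75%, the collection mean minus 3 SD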;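 also: signal is porphyrin accumulated inside mitochondria; 100% equals median channel fluorescence of DMSO control wells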
MC4R barr agon: activates human MC4R beta-arrestin recruitment; P32245; U2OS MC4R beta-arrestin complementation, luminescence; percent of melanotan II response, DMSO zero; activation, % at 8.9 µM; 360,000 tested, 0.98% active;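 active = activation above a per-plate cutoff, the mean activation of sample wells on that plate plus 3 SD, cut at about 8% in these data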
Target sequence (P32245 whole entry, looked up): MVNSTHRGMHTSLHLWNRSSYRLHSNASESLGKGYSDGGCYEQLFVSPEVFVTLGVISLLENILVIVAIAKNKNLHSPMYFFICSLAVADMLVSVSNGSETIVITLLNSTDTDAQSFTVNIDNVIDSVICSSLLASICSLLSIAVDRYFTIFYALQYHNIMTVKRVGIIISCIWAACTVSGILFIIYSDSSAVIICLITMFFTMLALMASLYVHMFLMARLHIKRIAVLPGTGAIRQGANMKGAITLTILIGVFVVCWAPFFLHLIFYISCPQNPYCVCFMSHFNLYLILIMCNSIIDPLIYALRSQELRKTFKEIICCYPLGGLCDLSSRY
MC4R antag cAMP: human MC4R antagonism in cAMP assay | 360,000 tested, 0.48% active | P32245 | inhibition, % at 6.5 µM | MC4R-expressing cells, MTII-stimulated cAMP, LANCE TR-FRET;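 active = inhibition above its plate's cutoff, the mean of tested wells on that plate plus 3 SD, cut at about 29% in these data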;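 also: 0% = Melanotan II alone and 100% = Melanotan II plus saturating MCL0020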
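System – human MC4R-expressing U2OS cells · Also added – Melanotan II · Dosing – one concentration, 6.5 µM nominal · Timing – 30-min compound, 1-h challenge, 1-h detection, room temperature · Measured by – Eu-cAMP/anti-cAMP TR-FRET, emission 671 nm · Replicates – singlicate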
hiPSC survival: enhancers of human iPSC single-cell survival. 360,000 tested, 0.044% active. survival enhancement, % at 20 µM. hiPSC single-cell survival, ATPlite luminescence; 100% = ROCK inhibitor wells, 0% = DMSO; in the data active = survival enhancement above about 18%;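 also: cells exposed to compounds for 16 hours before the ATP read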
Tb MetRS inh: Trypanosoma brucei MetRS inhibition; 360,000 tested, 0.4% active; inhibition, % at 11.9 µM; purified T. brucei MetRS, ATP depletion, Kinase-Glo luminescence;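 active = inhibition above a per-plate cutoff of the control wells' mean inhibition plus 3 SD, cut at about 5.5% in these data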;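 also: 0% = DMSO wells median and 100% = median of wells with control inhibitor compound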
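technique = Kinase-Glo luminescence, ATP depletion format | system = purified MetRS (methionyl-tRNA synthetase) enzyme from Trypanosoma brucei | timing = 15 min preincubation, 2 h reaction, all 25 °C | evaluation = percent inhibition versus plate control medians | dosing = single dose, 11.9 µM final nominal, 0.9% final DMSO | also added = substrates ATP, L-methionine and bulk Escherichia coli tRNA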
U2OS cAMP counter: U2OS forskolin cAMP inhibition counter-screen | shares compounds with MC4R antag cAMP | parental U2OS, LANCE TR-FRET | inhibition, % at 6.5 µM | 1,600 tested, 26% active | AID 602193;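 active = mean inhibition over triplicates above the low-control well mean plus 3 SD, set per campaign, cut at about 13% in these data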;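 also: signal is single emission at 671 nm which falls as cellular cAMP rises; 0% = forskolin-stimulated wells and 100% = buffer without forskolin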
MC4R cAMP antag: human MC4R cAMP antagonism confirmation; shares compounds with MC4R antag cAMP; MC4R-expressing cells, MTII-stimulated cAMP, TR-FRET; inhibition, % at 6.5 µM; 1,600 tested, 27% active; in the data active = inhibition above about 29%;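 also: 0% = agonist stimulated wells alone and 100% = agonist stimulated wells plus saturating reference antagonist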
The depositor's hits bear a star; ? = inconclusive; nt = not tested or not shown.

SMILES | Exocytosis inh | ABCB6 inh 2 | MC4R barr agon | MC4R antag cAMP | hiPSC survival | Tb MetRS inh | U2OS cAMP counter | MC4R cAMP antag
COC(=O)c1c(NC(=O)CC2SCC(C(=O)OC)NC2=O)sc2c1CCCC2 (stereo unspecified) | -3 | 99 | 1 | 29* | -3 | 0 | 10 | 32*
CCCCNc1c(-c2cccc(-c3ccc(OC)cc3)c2)nc2ccc(C)cn12 | 22 | 94 | 3 | 40* | 2 | 0 | 15* | 41*
O=C(CCC1CCCN(Cc2ccc3c(c2)OCCO3)C1)NCc1ccccc1F (stereo unspecified) | 4 | 94 | -3 | 29* | -1 | 0 | -2 | 2
Cc1ccc(Cl)cc1NC(=O)C1CCCN1S(=O)(=O)c1ccc(-c2ccc(=O)[nH]n2)s1 (stereo unspecified) | 4 | 101 | 0 | 16 | 0 | 0 | nt | nt
O=C(O)/C=C/c1cn(Cc2ccccc2)nc1-c1ccccc1 | 0 | 97 | 0 | 13 | 3 | 0 | nt | nt
O=C(O)Cc1sc(NC2CCCCC2)nc1-c1ccc(Cl)cc1 | -1 | 112 | -2 | 1 | 0 | 0 | nt | nt
CCCC(=O)N1CCC(Cc2ccccc2)CC1 | ? | 101 | 0 | 3 | 2 | -1 | nt | nt
CCOc1ccc(-c2nnc3ccc(SCC(=O)N4CCN(c5ccccc5)CC4)nn23)cc1 | 8 | 99 | 0 | 32* | 1 | -1 | 3 | 4
COC(=O)c1ccc(/C=C2\CCn3c2nc2cc(C(=O)O)ccc2c3=O)cc1 | 2 | 99 | 0 | 12 | 0 | 1 | nt | nt
CCC(=O)NN1CCc2cc3ccc(C)cc3nc21 | 1 | 107 | 1 | -5 | 1 | 0 | nt | nt
O=c1c2ccc(Cl)cc2nc2n1CC/C2=C\c1cccc(O)c1 | -4 | 94 | 4 | 12 | 1 | 0 | nt | nt
O=S(=O)(Cc1cc(Cl)nc(-c2ccccc2)n1)c1ccccc1 | -4 | 96 | -1 | 5 | -2 | 0 | nt | nt
O=C(COc1ccc(F)cc1)NN1C(=O)CSC1=S | -4 | 104 | -2 | 9 | -2 | 0 | nt | nt
CCc1ccc(NC(=O)C2CCN(S(=O)(=O)c3cccs3)CC2)cc1 | 1 | 95 | -1 | 5 | 0 | -1 | nt | nt
Cc1ccc(Cl)cc1NC(=O)Nc1cccs1 | -1 | 103 | -2 | 30* | -1 | 0 | -1 | -2
O=C(NC(=S)Nc1ccccc1)c1ccc(-c2ccccc2)cc1 | 8 | 97 | 1 | 0 | -1 | -1 | nt | nt
Cc1ccc(NC(=O)c2cc(N3C(=O)C=CC3=O)ccc2N2CCOCC2)cc1Cl | 42 | 90 | -1 | 54* | 0 | 0 | -1 | 41*
CCn1ccnc1CN(C)C(=O)C1CCC(=O)N(CCc2cccc(F)c2)C1 (stereo unspecified) | 0 | 97 | -3 | -3 | -1 | 0 | nt | nt
COc1cccc(C(=O)c2c[nH]c(C(=O)NCc3cccnc3)c2)c1 | -2 | 102 | -1 | 30* | 0 | 1 | 3 | 12
O=C(c1cccs1)c1no[n+]([O-])c1C(=O)c1cccs1 | 82* | 83 | 17* | 5 | 1 | 0 | nt | nt
CCOC(=O)C1=CN(Cc2ccc(OC)cc2)C=C(C(=O)OCC)C1c1cccs1 | -2 | 98 | -1 | 12 | 0 | 0 | nt | nt
CCOc1cc(/C=C2\SC(N)=NC2=O)ccc1O | 9 | 101 | -2 | -17 | 0 | -1 | nt | nt
CCOc1ccc(C(C(=O)NCC2CCCO2)N(Cc2ccccc2)C(=O)c2snc(C(N)=O)c2N)cc1 (stereo unspecified) | 54 | 97 | -1 | 7 | 3 | 0 | nt | nt
O=C(C(=O)N(Cc1ccccc1)Cc1ccccc1)c1c(-c2ccccc2)[nH]c2ccccc12 | 4 | 99 | 2 | 50* | 0 | 0 | 1 | 11
COC(=O)C(Cc1ccccc1)NC(=O)CCNC(=O)c1ccc(Br)cc1 (stereo unspecified) | -4 | 104 | 1 | 29* | 0 | 0 | -9 | -20
SMILES | Exocytosis inh | ABCB6 inh 2 | MC4R barr agon | MC4R antag cAMP | hiPSC survival | Tb MetRS inh | U2OS cAMP counter | MC4R cAMP antag
O=C(COc1ccc2ccccc2c1)N1CCN(C(=O)c2ccc([N+](=O)[O-])cc2)CC1 | 1 | 102 | 0 | 32* | 0 | -1 | 2 | 7
CC(=O)Oc1cccc(N2C(=O)c3ccc(C(=O)Nc4c[nH]c(=O)[nH]c4=O)cc3C2=O)c1 | 1 | 87 | 0 | 42* | 6 | 0 | nt | nt
COc1ccc(N2CCN(c3nc(Cl)nc(Nc4ccc(F)cc4)n3)CC2)cc1 | 9 | 89 | -3 | 38* | 1 | 0 | 14* | 55*
CCCCNc1c(-c2cccc(-c3ccc(OC)cc3)c2)nc2cc(C)ccn12 | -3 | 94 | 0 | 34* | 0 | 0 | 30* | 56*
Cc1nc(N2CCC(C)CC2)c2c(C)c(C(=O)Nc3ccccc3C(F)(F)F)sc2n1 | -1 | 98 | 2 | 30* | 3 | 0 | 2 | 18
COc1cc(NC(=O)c2cc3cccc(OC)c3o2)cc(C(=O)Nc2cccc(C(F)(F)F)c2)c1 | 2 | 95 | 0 | 33* | 0 | 0 | 0 | -3
N=c1c2c(-c3ccccc3)c(-c3ccccc3)n(Cc3ccccc3)c2ncn1CCCn1ccnc1 | 50 | 98 | 1 | 29* | -6 | 1 | -2 | 35*
CC(=O)c1ccc(S(=O)(=O)NC2CCCCCCC2)cc1 | -2 | 109 | 1 | 35* | 1 | 0 | -4 | -16
COc1ccccc1NC(=O)c1ccc(-c2ccc(Br)cc2)o1 | -5 | 98 | 0 | 1 | -1 | 0 | nt | nt
CC(C(=O)c1ccccc1)[n+]1cccc(C(N)=O)c1 (stereo unspecified) | 2 | 99 | 0 | 33* | 1 | 0 | -5 | -20
Cc1cccc(NS(=O)(=O)c2cccs2)c1 | 1 | 97 | -2 | -2 | -1 | -1 | nt | nt
Cc1nn(-c2cccc(Cl)c2)c2nc(-c3ccncc3)cc(C(=O)N3CCOCC3)c12 | 7 | 106 | 7 | 34* | 0 | 0 | 0 | 17
O=C(NCC1CCCO1)c1cccc(Oc2ccc([N+](=O)[O-])cc2Cl)c1 (stereo unspecified) | -1 | 90 | -1 | 3 | 0 | 1 | nt | nt
COC(=O)c1ccc(COC(=O)C(NC(=O)Cc2ccccc2)C(C)C)cc1 (stereo unspecified) | -4 | 93 | -2 | -1 | 0 | -1 | nt | nt

Source: PubChem (several laboratories)
